Reference: PMC4505548 (Organic & biomolecular chemistry, 2008)

Target: Neisseria meningitidis CSS (NmCSS), CMP-sialic acid synthetase (Neisseria meningitidis, UniProt P0A0Z8)
Assay: capillary electrophoresis UV assay of CMP-Neu5Ac formation
Format: biochemical
Conditions: 1000 µM; 1 mM CTP, 1 mM Neu5Ac, 20 mM MgCl2, Tris-HCl pH 8.5, 37 °C, 15 min
How it was run: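 Purified recombinant NmCSS (1.25 ng) in 200 mM Tris-HCl pH 8.5 with CTP, Neu5Ac and MgCl2, reacted with test compound at 1 mM for 15 min at 37 °C. Stopped with 10% SDS on ice (final 1% SDS). CMP-Neu5Ac measured by capillary electrophoresis with UV detection. Percent conversion calculated from a UV response standard curve of CTP and CMP-Neu5Ac.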

Chain of Neisseria meningitidis CSS (NmCSS), CMP-sialic acid synthetase (P0A0Z8 whole entry): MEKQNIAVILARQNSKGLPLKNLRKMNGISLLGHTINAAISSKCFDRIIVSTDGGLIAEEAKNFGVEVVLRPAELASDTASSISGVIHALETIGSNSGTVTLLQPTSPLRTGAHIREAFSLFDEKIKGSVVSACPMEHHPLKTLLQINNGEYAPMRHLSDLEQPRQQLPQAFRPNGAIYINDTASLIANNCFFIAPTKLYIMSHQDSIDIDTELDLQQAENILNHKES

Row | Substance | % Inhibition
1 | Saturated sulfo-CDP [compound 12] | 55 ± 4%
2 | Saturated sulfo-UDP [compound 22] | 35 ± 2%
3 | Sulfo-CDP [compound 5] | 47 ± 2%
4 | Sulfo-CTP [compound 4] | 39 ± 2%
5 | Sulfo-UTP [compound 19] | 33 ± 5%
